B1: tRNA (parent)
chain: GUUCCGUUGGCGUAAUGGUAACGCGUCUCCCUCCUAAGGAGAAGACUGCGGGUUCGAGUCCCGUACGGAACG

This sample holds only a part of the variants without activity.

This series covers variants of B1. As to the kind of experiment: yeast fitness relative to wild type (ratio to wild type); higher = fitter; tRNA-Arg(CCU), competitive growth, 37 C, YPD. A digest of the protocol:
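For this measurement, the tRNA-Arg(CCU) gene was varied by chemical synthesis at a 3% per-site mutation rate across 69 sites, and each variant was placed at the native genomic locus in Saccharomyces cerevisiae. The pooled strains went through a 24-hour competition in YPD at 37°C in six parallel replicates, with amplicons from start and end populations read by 100-nucleotide paired-end sequencing. Darwinian fitness relative to wild type followed from the change in each genotype's frequency. Genotypes needed ≥ 100 starting reads, and estimates < 0.5 were set to 0.5.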
Take G6A C22U A40C: the yeast fitness is no more than 0.5.
Turning to U8A C11U A21C G56C G68C, the yeast fitness is no more than 0.5.
The result for A14G U59G reads 0.774.
Take C4U U26A G56A: the yeast fitness was found to be 0.632.
The value for C5U C46G G68U was no more than 0.5; that for C27U C30U C62A was 0.564.
The value for G9A U54G was 0.552; that for C4U G56A G67A was 0.649; that for C33U A37U G51C A65U was 0.584.
The value for A20C A37U U59G C66A was 0.656; that for G18A G56C was 0.521; that for A57G U59C A70G was 0.684.
Take C4U G10A C30U C49G G68A: the yeast fitness was determined as 0.585.
The result for C11G A14C A57C C61A A69C reads 0.581.
The result for U8C U64A A65U reads 0.553; that for G10C A15C A21C A69U, no more than 0.5; that for U13C G44A, 0.827.
For the variant G25C C46U G50A C66U, the yeast fitness was 0.716.
The value for U19A A21C C31G G41A A43C was no more than 0.5.
The result for G9A A57U A65U reads 0.532; that for A15U A45U G68C, no more than 0.5; that for U26C A37G A69U, 0.665.
The value for A21G C33U was 0.73; that for G6A C34G G52C A65U was no more than 0.5.
As for G6A C27G A42C, the yeast fitness is no more than 0.5.
The result for U8C G44A U53C C55A A70U reads no more than 0.5.
The result for C5A C29A A45U C62G C66G reads no more than 0.5; that for C5G G48C G67C, 0.573.
The result for U19A C55G reads 0.559; that for U3C G67U, 0.839.
With C4U C11A C29U C49A, the yeast fitness is no more than 0.5.
The value for A14C U59A was 0.746.
The result for C4A A36G A40G C66U reads 0.624; that for G38A A42C, 0.734; that for G12A G18C A36C, 0.537.
The value for G50A C55G C62A was 0.654; that for C5U C24A C33U A70U was no more than 0.5; that for U2A C4U G25C C49U C61U was 0.581.
Consider C5G A14C A37G A69U, for which the yeast fitness was no more than 0.5.
The result for C34U A37U A45U A57G C61U reads no more than 0.5; that for C4U U7A A20G C24A G51A, no more than 0.5.
The result for A21G G23A A45C G52A A69C reads 0.521; that for U13G C31U U35A G51A A69U A70G, no more than 0.5; that for C33U G56A, 0.682.
The result for A20C A65U reads 0.722.
As for C5G U8A G41C U47A C61A G67C, the yeast fitness was no more than 0.5.
The value for U7G G51C was 0.644; that for C31U C61A was 0.726; that for U8A G18A G52A U59A G67C was no more than 0.5.
In the case of C24A C30U U64G, the yeast fitness was no more than 0.5.
The value for U47C G52A C61G was no more than 0.5; that for C22A C24A U26C U35C was no more than 0.5; that for C31U U35A A37G A40C U47C U64G was 0.512.
The result for C5A C24G A65G C66U reads no more than 0.5.
The value for C4U G9C A45G C61A was no more than 0.5; that for A40G A45C C49G G67C A69U was no more than 0.5; that for U8A G12C G17A C33U A40G G41C was no more than 0.5.
As to G9A C24G G41C C66G, the yeast fitness was no more than 0.5.
The result for U19C G52C U64A reads no more than 0.5.
The value for G23C C34U A36U C55A was 0.581; that for C4U G56C was 0.655; that for A15G G50A G56A was 0.552.
The result for A20C C31A C60U reads no more than 0.5; that for G12C A20U G25A, no more than 0.5; that for G17C A65U, 0.649.
A45G C61A: the yeast fitness was 0.635.
Turning to G10C C31U U35G C62U, the yeast fitness was no more than 0.5.
The result for C33U G50C A57C reads 0.623.
The result for A37C G52C reads 0.537.
The result for U3A C31U A40C G48A G68C reads no more than 0.5; that for C34U C49A G52A, 0.59.
In the case of U3A C22G C30U U32G U53C G68C A70G, the yeast fitness is no more than 0.5.
The value for G17C C29U U32A C46U was no more than 0.5; that for A37U G44A C49U A57C C61G was no more than 0.5; that for U16A C30U A42U was 0.618.
The result for A43U C46G A57G U64A A70G reads no more than 0.5; that for C33A U53A, no more than 0.5.
G48A C61A G68U: the yeast fitness came out at 0.561.
The result for C5G A20G C22G C29G G63C reads no more than 0.5; that for C24G A36G A40C C55G G63C, no more than 0.5.
The result for U3G A14U A15U A20C C33G A40U C61G reads 0.543; that for C11U C30G G58A, no more than 0.5; that for C5G C61G A69C, 0.574.
As to U8C A37G G38C G51A, the yeast fitness is no more than 0.5.
The result for G12C U16A G23C C29A A45C G68A reads 0.748; that for U7A G67A, 0.781; that for U2C A37G C55G U64A, no more than 0.5.
The result for U3C U8C A14G U28G A36U C46U C61U reads 0.549.
On to G10A C30A C31G A69G, for which the yeast fitness is no more than 0.5.
The value for A14U C24U C33A G44C U47C was 0.534.
The result for A15U C55G U64C A65C reads no more than 0.5; that for U8G G10C C11U A37G U59C, no more than 0.5.
The value for C22G C27G U59C C62U U64C G68U was no more than 0.5; that for A14U G17C U28C C30G G41C A42C U47C G50A C62A was no more than 0.5.
Take A15C U28G C30G A40C A42U: the yeast fitness is no more than 0.5.
The value for C5U U54A was 0.699; that for C5U U54G was 0.647.
The result for C29U C30A G38A reads no more than 0.5; that for A14G A21G A70U, 0.684.
Take C4U A45G G51A G67A: the yeast fitness is no more than 0.5.
The result for G9A A14C reads 0.591; that for A15U C24G C30U A57U A69C, no more than 0.5; that for G9A A20G C49U, 0.847.
The result for U54A A65C reads 0.724; that for C5G U26C A36C, 0.547; that for C4U U8C A40U G50C, no more than 0.5.
The value for U13A G18C A36G G41C U47A was no more than 0.5; that for A15G C29G C34G C66G was no more than 0.5; that for U16C C30G C61U G68A was no more than 0.5.
Consider C24A A36G A37G A69C, for which the yeast fitness is no more than 0.5.
The result for U8C A36U G38A A45U C49U C61G reads no more than 0.5; that for A37U C49A, 0.712; that for C22U U35C C49U U53A, no more than 0.5.
The result for C29G U35C A45U C60G G63C reads 0.669.
The value for G25C C34U G41A C49G was 0.54; that for A45C C66A was 0.665; that for A40U A42C was 0.752.
Regarding G12A A20U G25C U53A, the yeast fitness worked out at 0.599.
The result for G12C A65U A70U reads 0.606; that for C5U C29G C30G A65C, no more than 0.5; that for C11G C34G, 0.524.
As for C31A A37U G63A G67C, the yeast fitness is no more than 0.5.
The result for G41A G56C G63A U64C G67C reads no more than 0.5; that for C5G A40U G44A C61A, 0.567; that for A15C C34G C46A C61U C66G, no more than 0.5.
The result for G12C G17A C49A G56A reads no more than 0.5; that for C5U A14C C24U A36G A70U, no more than 0.5; that for G23A C29U A45U, 0.967.
The result for A20U G23C A45U G58A A70C reads no more than 0.5; that for C33G A40U G51C, no more than 0.5.
As for G6A C24U A42U U53G G68C, the yeast fitness was no more than 0.5.
With C22U C34G, the yeast fitness was determined as 0.597.
In the case of G6A C34G, the yeast fitness came out at 0.569.
Take G9A G10A C31G: the yeast fitness was no more than 0.5.
The result for A14G U32C A42G U59C reads no more than 0.5.
Consider C5G U32A C62G, for which the yeast fitness is no more than 0.5.
C24U U28G C33G C34U A36G A40G A70C: the yeast fitness was no more than 0.5.
The result for U2G A21U reads 0.729; that for G10C C33G A57G, no more than 0.5; that for U2A A14C C30U C34G A45U, no more than 0.5.
In the case of C4A G23C G50A A57G, the yeast fitness came out at 0.62.
For G48A G56A, the yeast fitness came to 1.02.
As for A21C G25C U26G U59A A70C, the yeast fitness was found to be 0.559.
The result for C5G C22U A36G A65C reads no more than 0.5; that for U2C C4U C31A C33U G56C, no more than 0.5.
The result for A37G G51A reads 0.704; that for C5A C34A G68C, no more than 0.5.
As for G23A U54A, the yeast fitness came to 0.605.
The result for A21C C27A A45U U47G reads no more than 0.5; that for A14C C22G G52C, no more than 0.5; that for A15C A21C A36U U47C G63A, 0.578.
The result for C31U A42U A70U reads 1.14; that for C22U C46G C49G A57G, no more than 0.5.
The value for C30A C46G G56A was 0.74.
For U2C U3A U26C U53C, the yeast fitness was no more than 0.5.
The value for G23A A65C was 0.816; that for C5G C27G C33U G56A was 0.527.
The result for G18U U26A G56A G67A reads 0.578; that for C24G U28G C46G, no more than 0.5; that for A15G A20G C27A A40G A45C C55U, no more than 0.5.
For C33U A43G, the yeast fitness amounted to 0.672.
For the variant A20C A21G C24U U26C, the yeast fitness is no more than 0.5.
The value for C27G G48A was 0.565.
The value for U2C A20C C29G A36C G52C A57U was no more than 0.5.
The value for G12C U35G A69C was 0.571.
Regarding C22G C24A C61G C66A, the yeast fitness was no more than 0.5.
Consider G9A C11G G68A, for which the yeast fitness is no more than 0.5.

Source of the values: the RNAGym collection of RNA variant scans (doi:10.1126/science.aae0568).
